# ChEMBL document CHEMBL2146475, “A novel bitriazolyl acyclonucleoside endowed with dual antiproliferative and immunomodulatory activity” (J Med Chem, 2012)
# Active and inactive are the calls of the source. No cut-off for these calls is given here.
# Assays:
# MIA PaCa-2 [1] = experiment: Cytotoxicity against multidrug-resistant human MIAPaCa2 cells assessed as cell viability at 50 uM after 48 hrs by MTT assay; assay type: functional, cell-based
# Method in brief: (§1)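 Cells left untreated or incubated at 50 μM for 48 h, with gemcitabine 50 μM as reference. Viability read by MTT.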
# MIA PaCa-2 [2] = experiment: Cell cycle arrest in multidrug-resistant human MIAPaCa2 cells assessed as accumulation at sub-G0/G1 phase after 48 hrs by propidium iodide staining based FACS flow cytometry (reference value: 1.17%); assay type: functional
# MIA PaCa-2 [3] = experiment: Induction of apoptosis in multidrug-resistant human MIAPaCa2 cells assessed as necrotic cells after 48 hrs using AnnexinV-FITC conjugated 7- AAD staining by flow cytometry (reference value: 0.17%); assay type: functional
# MIA PaCa-2 [4] = experiment: Induction of apoptosis in multidrug-resistant human MIAPaCa2 cells assessed as late apoptotic cells after 48 hrs using AnnexinV-FITC conjugated 7- AAD staining by flow cytometry (reference value: 0.21%); assay type: functional
# MIA PaCa-2 [5] = experiment: Induction of apoptosis in multidrug-resistant human MIAPaCa2 cells assessed as early apoptotic cells after 48 hrs using AnnexinV-FITC conjugated 7- AAD staining by flow cytometry (reference value: 2.54%); assay type: functional
# MIA PaCa-2 [6] = experiment: Induction of apoptosis in multidrug-resistant human MIAPaCa2 cells assessed as increase in caspase-3/7 activity after 48 hrs by caspase-Glo 3/7 assay; assay type: functional, cell-based
# Method in brief: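 MiaPaCa-2 cells treated 48 h, with untreated and gemcitabine references. Caspase-3/7 activity measured. Run in triplicate.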
# MIA PaCa-2 [7] = experiment: Induction of apoptosis in multidrug-resistant human MIAPaCa2 cells assessed as increase in DNA/histone nucleosome release after 48 hrs by ELISA relative to control; assay type: functional
# Method in brief: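 MiaPaCa-2 cells treated 48 h, with untreated and gemcitabine references. Cytoplasmic DNA/histone nucleosome release detected by ELISA and compared with untreated cells. Run in triplicate.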
# MCF7 [8] = experiment: Cytotoxicity against human MCF7 cells assessed as cell viability after 48 hrs by MTT assay; assay type: functional, cell-based
# Method in brief: (§2)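 Cells left untreated or incubated with compound over 50 nM to 200 μM for 48 h. Viability read by MTT. Values are mean SE of three independent experiments, and IC50 is taken from the dose-response curves.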
# [9] = biological target: T1, Toll-like receptor 7 (Mus musculus) (UniProt P58681); experiment: Activation of TLR7 in C57BL/6 mouse bone marrow dendritic cells assessed as increase of IL6 production after 24 hrs by ELISA; assay type: cell-based
# T1 sequence (whole entry): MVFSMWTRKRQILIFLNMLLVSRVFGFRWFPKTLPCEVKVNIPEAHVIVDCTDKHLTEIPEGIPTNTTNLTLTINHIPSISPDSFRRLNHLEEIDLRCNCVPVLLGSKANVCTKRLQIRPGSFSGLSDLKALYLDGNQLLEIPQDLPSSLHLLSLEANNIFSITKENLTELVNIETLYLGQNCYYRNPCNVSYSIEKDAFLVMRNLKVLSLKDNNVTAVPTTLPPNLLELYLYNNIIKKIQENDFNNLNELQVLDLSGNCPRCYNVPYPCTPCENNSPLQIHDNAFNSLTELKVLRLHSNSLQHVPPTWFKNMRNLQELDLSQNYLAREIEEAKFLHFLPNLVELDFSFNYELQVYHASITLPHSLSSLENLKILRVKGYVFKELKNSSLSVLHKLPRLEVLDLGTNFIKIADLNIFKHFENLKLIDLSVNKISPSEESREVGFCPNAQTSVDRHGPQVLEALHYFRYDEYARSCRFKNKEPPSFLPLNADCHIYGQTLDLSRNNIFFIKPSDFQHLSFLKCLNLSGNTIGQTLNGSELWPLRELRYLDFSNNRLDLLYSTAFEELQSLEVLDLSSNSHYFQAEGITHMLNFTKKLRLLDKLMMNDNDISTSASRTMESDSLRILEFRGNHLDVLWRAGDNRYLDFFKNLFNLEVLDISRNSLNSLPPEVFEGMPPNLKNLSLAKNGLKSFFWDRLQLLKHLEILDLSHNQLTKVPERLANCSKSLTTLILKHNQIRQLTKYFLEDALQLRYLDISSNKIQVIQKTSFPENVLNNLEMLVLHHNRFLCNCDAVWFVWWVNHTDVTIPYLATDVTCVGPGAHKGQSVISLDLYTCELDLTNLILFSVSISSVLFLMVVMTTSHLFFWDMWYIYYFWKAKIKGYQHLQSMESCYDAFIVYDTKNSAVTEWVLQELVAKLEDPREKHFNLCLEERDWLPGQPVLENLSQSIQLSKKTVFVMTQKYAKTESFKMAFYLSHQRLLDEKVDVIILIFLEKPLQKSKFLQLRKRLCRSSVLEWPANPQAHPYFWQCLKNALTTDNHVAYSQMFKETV
# Method in brief: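 Bone marrow dendritic cells from wild-type mice, left untreated or stimulated with two doses for 24 h. IL-6 in culture supernatants measured by ELISA. Mean SD of four mice per group.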
# Dendritic cell [10] = experiment: Immunostimulatory activity against wild type C57BL/6 mouse bone marrow dendritic cells assessed as increase in IL-12p40 level at 3 to 10 uM after 24 hrs by ELISA; assay type: functional, cell-based
# Method in brief: (§3)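 Bone marrow dendritic cells from wild-type, TLR3−/−, TLR7−/− and TLR9−/− mice, left untreated or stimulated with different doses for 24 h. IL-12p40 protein in culture supernatants measured by ELISA.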
# Dendritic cell [11] = experiment: Immunostimulatory activity against TLR3-deficient C57BL/6 mouse bone marrow dendritic cells assessed as increase in IL-12p40 level at 3 to 10 uM after 24 hrs by ELISA; assay type: functional, cell-based; method in brief: as §3
# Dendritic cell [12] = experiment: Immunostimulatory activity against TLR9-deficient C57BL/6 mouse bone marrow dendritic cells assessed as increase in IL-12p40 level at 3 to 10 uM after 24 hrs by ELISA; assay type: functional, cell-based; method in brief: as §3
# Dendritic cell [13] = experiment: Immunostimulatory activity against TLR7-deficient C57BL/6 mouse bone marrow dendritic cells assessed as increase in IL-12p40 level at 10 uM after 24 hrs by ELISA; assay type: functional, cell-based; method in brief: as §3
# Capan-2 [14] = experiment: Cytotoxicity against human Capan2 cells assessed as cell viability at 50 uM after 48 hrs by MTT assay; assay type: functional, cell-based; method in brief: as §1
# PANC-1 [15] = experiment: Cytotoxicity against human PANC1 cells assessed as cell viability at 50 uM after 48 hrs by MTT assay; assay type: functional, cell-based; method in brief: as §1
# PC-3 [16] = experiment: Cytotoxicity against human PC3 cells assessed as cell viability at 50 uM after 48 hrs by MTT assay; assay type: functional, cell-based; method in brief: as §1
# HeLa [17] = experiment: Cytotoxicity against human HeLa cells assessed as cell viability at 50 uM after 48 hrs by MTT assay; assay type: functional, cell-based; method in brief: as §1
# MCF7 [18] = experiment: Cytotoxicity against human MCF7 cells assessed as cell viability at 50 uM after 48 hrs by MTT assay; assay type: functional, cell-based; method in brief: as §1
# MIA PaCa-2 [19] = experiment: Cytotoxicity against multidrug-resistant human MIAPaCa2 cells assessed as cell viability after 48 hrs by MTT assay; assay type: functional, cell-based; method in brief: as §2
# Capan-2 [20] = experiment: Cytotoxicity against human Capan2 cells assessed as cell viability after 48 hrs by MTT assay; assay type: functional, cell-based; method in brief: as §2
# PANC-1 [21] = experiment: Cytotoxicity against human PANC1 cells assessed as cell viability after 48 hrs by MTT assay; assay type: functional, cell-based; method in brief: as §2
# PC-3 [22] = experiment: Cytotoxicity against human PC3 cells assessed as cell viability after 48 hrs by MTT assay; assay type: functional, cell-based; method in brief: as §2
# HeLa [23] = experiment: Cytotoxicity against human HeLa cells assessed as cell viability after 48 hrs by MTT assay; assay type: functional, cell-based; method in brief: as §2
smiles,measurement,setting,value
COC(=O)c1nc(-c2cn(Cc3ccc4cc5ccccc5cc4c3)nn2)n(COCCOC(C)=O)n1,Activity,MIA PaCa-2 [1],inactive
COC(=O)c1nc(CCc2ccc3ccc4cccc5ccc2c3c45)n(COCCOC(C)=O)n1,Activity,MIA PaCa-2 [1],inactive
Nc1ccn([C@@H]2O[C@H](CO)[C@@H](O)C2(F)F)c(=O)n1 [GEMCITABINE],Activity,MIA PaCa-2 [2],7.9%
same,Activity,MIA PaCa-2 [3],0.35%
same,Activity,MIA PaCa-2 [4],0.86%
same,Activity,MIA PaCa-2 [5],10.47%
same,Activity,MIA PaCa-2 [6],Active
same,Activity,MIA PaCa-2 [7],Active
COC(=O)c1nc(-c2cn(Cc3ccc4ccc5cccc6ccc3c4c56)nn2)n(COCCOC(C)=O)n1,Activity,MCF7 [8],Dose-dependent effect
same,IC50,"MCF7 [8]; MCF7, 48 h",≤ 10 µM
same,Activity,MIA PaCa-2 [2],36.9%
same,Activity,MIA PaCa-2 [3],0.41%
same,Activity,MIA PaCa-2 [4],22.44%
same,Activity,MIA PaCa-2 [5],28.48%
same,Activity,MIA PaCa-2 [6],Active
same,Activity,[9],Dose-dependent effect
same,Activity,Dendritic cell [10],Active
same,Activity,Dendritic cell [11],Active
same,Activity,Dendritic cell [12],Active
same,Activity,Dendritic cell [13],inactive
same,fold change (FC),MIA PaCa-2 [7],15
same,Activity,MIA PaCa-2 [1],Active
same,Activity,Capan-2 [14],Active
same,Activity,PANC-1 [15],Active
same,Activity,PC-3 [16],Active
same,Activity,HeLa [17],Active
same,Activity,MCF7 [18],Active
same,Activity,MIA PaCa-2 [19],Dose-dependent effect
same,IC50,"MIA PaCa-2 [19]; MIA PaCa-2, 48 h",≤ 10 µM
same,Activity,Capan-2 [20],Dose-dependent effect
same,IC50,"Capan-2 [20]; Capan-2, 48 h",≤ 10 µM
same,Activity,PANC-1 [21],Dose-dependent effect
same,IC50,"PANC-1 [21]; PANC-1, 48 h",≤ 10 µM
same,Activity,PC-3 [22],Dose-dependent effect
same,IC50,"PC-3 [22]; PC-3, 48 h",≤ 10 µM
same,Activity,HeLa [23],Dose-dependent effect
same,IC50,HeLa [23],≤ 10 µM
COC(=O)c1nc(-c2cn(-c3ccc4ccc5cccc6ccc3c4c56)nn2)n(COCCOC(C)=O)n1,Activity,MIA PaCa-2 [1],inactive
COC(=O)c1nc(C#Cc2ccc3ccc4cccc5ccc2c3c45)n(COCCOC(C)=O)n1,Activity,MIA PaCa-2 [1],inactive
COC(=O)c1nc(-c2cn(Cc3ccc4ccc5cccc6ccc3c4c56)nn2)n([C@@H]2O[C@H](COC(C)=O)[C@@H](OC(C)=O)[C@H]2OC(C)=O)n1,Activity,MIA PaCa-2 [19],inactive
COC(=O)c1nc(-c2cn(Cc3ccc4ccc5cccc6ccc3c4c56)nn2)nn1COCCOC(C)=O,Activity,MIA PaCa-2 [1],inactive
NC(=O)c1nc(-c2cn(Cc3ccc4ccc5cccc6ccc3c4c56)nn2)n(COCCO)n1,Activity,MIA PaCa-2 [19],Active
COC(=O)c1nc(Nc2ccc3ccc4cccc5ccc2c3c45)n(COCCOC(C)=O)n1,Activity,MIA PaCa-2 [1],inactive
COC(=O)c1nc(-c2cn(Cc3ccc4ccccc4c3)nn2)n(COCCOC(C)=O)n1,Activity,MIA PaCa-2 [1],inactive
COC(=O)c1nc(-c2cn(Cc3ccccc3)nn2)n(COCCOC(C)=O)n1,Activity,MIA PaCa-2 [1],inactive
